Assays:
[1] = system: MCF7; assay: Cytotoxicity against human MCF7 cells assessed as reduction in cell viability after 72 hrs by CCK8 assay; assay type: functional, cell-based
Outline: (§1)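 Cells kept in RPMI or DMEM with 10% FBS and 1% penicillin/streptomycin at 37 °C in 5% CO2. Seeded at 400-800 cells/well in 384-well plates and exposed to varying compound concentrations, with solution-only control, for 72 h. CCK8 reagent added, then absorbance read at 450 nm. Plinabulin and TSA were positive controls. Mean SD of three experiments.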

[2] = system: U-937; assay: Cytotoxicity against human U937 cells assessed as viable cells at 5 uM after 48 hrs by CCK8 assay relative to control; assay type: functional; conditions: U-937, 48 h, read-out: Activity
Outline: (§2)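 Viability of U937, K562 and H1975 cells cultured in RPMI or DMEM with 10% FBS and 1% penicillin/streptomycin at 37 °C in 5% CO2. Cells treated at two fixed concentrations (5 or 10) for 24 or 48 h. Viable cells measured by CCK8 and expressed relative to control. Mean SD of three experiments.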

[3] = system: K562; assay: Cytotoxicity against human K562 cells assessed as viable cells at 5 uM after 24 hrs by CCK8 assay relative to control; assay type: functional; conditions: K562, 24 h, read-out: Activity; outline: as §2
[4] = system: A549; assay: Cytotoxicity against human A549 cells assessed as reduction in cell viability after 72 hrs by CCK8 assay; assay type: functional, cell-based; outline: as §1
[5] = system: NCI-H1975; assay: Cytotoxicity against human NCI-H1975 cells assessed as reduction in cell viability after 72 hrs by CCK8 assay; assay type: functional, cell-based; outline: as §1
[6] = system: HeLa; assay: Cytotoxicity against human HeLa cells assessed as reduction in cell viability after 72 hrs by CCK8 assay; assay type: functional, cell-based; outline: as §1
[7] = system: HL-60; assay: Cytotoxicity against human HL60 cells assessed as reduction in cell viability after 72 hrs by CCK8 assay; assay type: functional, cell-based; outline: as §1
[8] = system: U-937; assay: Cytotoxicity against human U937 cells assessed as viable cells at 5 uM after 24 hrs by CCK8 assay relative to control; assay type: functional; conditions: U-937, 24 h, read-out: Activity; outline: as §2
[9] = system: U-937; assay: Cytotoxicity against human U937 cells assessed as reduction in cell viability after 72 hrs by CCK8 assay; assay type: functional, cell-based; outline: as §1
[10] = system: K562; assay: Cytotoxicity against human K562 cells assessed as reduction in cell viability after 72 hrs by CCK8 assay; assay type: functional, cell-based; outline: as §1
[11] = system: NCI-H1975; assay: Cytotoxicity against human NCI-H1975 cells assessed as viable cells at 10 uM after 48 hrs by CCK8 assay relative to control; assay type: functional; conditions: NCI-H1975, 48 h, read-out: Activity; outline: as §2
[12] = system: U-937; assay: Cytotoxicity against human U937 cells assessed as viable cells at 10 uM after 24 hrs by CCK8 assay relative to control; assay type: functional; conditions: U-937, 24 h, read-out: Activity; outline: as §2
[13] = system: K562; assay: Cytotoxicity against human K562 cells assessed as viable cells at 5 uM after 48 hrs by CCK8 assay relative to control; assay type: functional; conditions: K562, 48 h, read-out: Activity; outline: as §2
[14] = system: U-937; assay: Cytotoxicity against human U937 cells assessed as viable cells at 10 uM after 48 hrs by CCK8 assay relative to control; assay type: functional; conditions: U-937, 48 h, read-out: Activity; outline: as §2
[15] = Cytotoxicity against human BGC823 cells assessed as reduction in cell viability after 72 hrs by CCK8 assay; assay type: functional, cell-based, BGC-823; outline: as §1
[16] = system: K562; assay: Cytotoxicity against human K562 cells assessed as viable cells at 10 uM after 24 hrs by CCK8 assay relative to control; assay type: functional; conditions: K562, 24 h, read-out: Activity; outline: as §2
[17] = system: NCI-H1975; assay: Cytotoxicity against human NCI-H1975 cells assessed as viable cells at 5 uM after 24 hrs by CCK8 assay relative to control; assay type: functional; conditions: NCI-H1975, 24 h, read-out: Activity; outline: as §2
[18] = system: NCI-H1975; assay: Cytotoxicity against human NCI-H1975 cells assessed as viable cells at 10 uM after 24 hrs by CCK8 assay relative to control; assay type: functional; conditions: NCI-H1975, 24 h, read-out: Activity; outline: as §2
[19] = system: NCI-H1975; assay: Cytotoxicity against human NCI-H1975 cells assessed as viable cells at 5 uM after 48 hrs by CCK8 assay relative to control; assay type: functional; conditions: NCI-H1975, 48 h, read-out: Activity; outline: as §2
[20] = system: MOLT-4; assay: Cytotoxicity against human MOLT4 cells assessed as reduction in cell viability after 72 hrs by CCK8 assay; assay type: functional, cell-based; outline: as §1
[21] = system: K562; assay: Cytotoxicity against human K562 cells assessed as viable cells at 10 uM after 48 hrs by CCK8 assay relative to control; assay type: functional; conditions: K562, 48 h, read-out: Activity; outline: as §2
[22] = Cytotoxicity against human HuH7 cells assessed as reduction in cell viability after 72 hrs by CCK8 assay; assay type: functional, cell-based, Huh-7; outline: as §1
[23] = Homo sapiens, MCF7, 72 h, read-out: IC50
[24] = Homo sapiens, A549, 72 h, read-out: IC50
[25] = Homo sapiens, NCI-H1975, 72 h, read-out: IC50
[26] = Homo sapiens, HeLa, 72 h, read-out: IC50
[27] = Homo sapiens, HL-60, 72 h, read-out: IC50
[28] = Homo sapiens, U-937, 72 h, read-out: IC50
[29] = Homo sapiens, K562, 72 h, read-out: IC50
[30] = Homo sapiens, BGC-823, 72 h, read-out: IC50
[31] = Homo sapiens, MOLT-4, 72 h, read-out: IC50
[32] = Homo sapiens, Huh-7, 72 h, read-out: IC50

Row | SMILES | IC50 [1, 23] | IC50 [4, 24] | IC50 [5, 25] | IC50 [6, 26] | IC50 [7, 27] | IC50 [9, 28] | IC50 [10, 29] | IC50 [15, 30] | IC50 [20, 31] | IC50 [22, 32] | IC50 ([1]; mcf7) | IC50 ([4]; a549) | IC50 ([5]; nci-h1975) | IC50 ([6]; hela) | IC50 ([7]; hl-60) | IC50 ([9]; u-937) | IC50 ([10]; k562) | IC50 ([15]; bgc-823) | IC50 ([20]; molt-4) | IC50 ([22]; huh-7) | also measured
1 | C=CCn1c(=O)/c(=C\c2cccc(Cl)c2Cl)[nH]c(=O)/c1=C\c1ccccc1OC | 2.1 µM | 2.3 µM | 4.5 µM | 1.6 µM | 2 µM | 0.5 µM | 0.9 µM | 2.2 µM | 1.2 µM | 1.2 µM | – | – | – | – | – | – | – | – | – | – | viability at 5 µM [2]: 0.9%; viability at 5 µM [3]: 104%; viability at 5 µM [8]: 7%; viability at 10 µM [11]: 42.6%; viability at 10 µM [12]: 8.7%; viability at 5 µM [13]: 24.2%; viability at 10 µM [14]: 1.3%; viability at 10 µM [16]: 103%; viability at 5 µM [17]: 107%; viability at 10 µM [18]: 98.9%; viability at 5 µM [19]: 42.7%; viability at 10 µM [21]: 14.9%
2 | C=CCn1c(=O)/c(=C\c2ccc(Cl)c(Cl)c2)[nH]c(=O)/c1=C\c1ccccc1 | – | – | – | – | – | – | – | – | – | – | Not Active | Not Active | Not Active | Not Active | Not Active | Not Active | Not Active | Not Active | Not Active | Not Active | –
3 | C=CCn1c(=O)/c(=C\c2ccccc2Cl)[nH]c(=O)/c1=C\c1ccccc1OC | 4.7 µM | 5.3 µM | 9.2 µM | 5.1 µM | 4.2 µM | 0.7 µM | 2.5 µM | 4.6 µM | 4.4 µM | 6.4 µM | – | – | – | – | – | – | – | – | – | – | –
4 | C=CCn1c(=O)/c(=C\c2cc(OC)c(OC)c(OC)c2)[nH]c(=O)/c1=C\c1ccccc1 | – | – | – | – | – | – | – | – | – | – | Not Active | Not Active | Not Active | Not Active | Not Active | Not Active | Not Active | Not Active | Not Active | Not Active | –
5 | C=CCn1c(=O)/c(=C\c2ccccc2F)[nH]c(=O)/c1=C\c1ccccc1OC | 23 µM | – | 25.1 µM | 45 µM | 18.5 µM | 5.5 µM | 5.6 µM | 18.9 µM | 20 µM | 31.3 µM | – | Not Active | – | – | – | – | – | – | – | – | –
